Screening results: PubChem, several laboratories
IMP-1 inh = blocks Pseudomonas aeruginosa IMP-1 metallo-beta-lactamase | inhibition, % at 5.6 µM | purified IMP-1, nitrocefin hydrolysis, epi-absorbance fluorescence | AID 1556 | actives 0.45% (n = 290,000);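 active = inhibition above the mean plus 3 SD of all compounds in the same screening run, cut at about 4.5% in these data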;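 also: 0% = IMP-1 with DMSO and 100% = DMSO wells lacking enzyme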
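System: Purified IMP-1 | Read-out basis: Percent enzyme inhibition | Controls: IMP-1 with DMSO as 0%, enzyme-free DMSO as 100% | Replicates: One well per compound | Doses: 5.6 µM nominal single concentration | Detection: Epi-absorbance fluorescence, 480 nm excitation, 530 nm emission | Incubation: 25 °C, 15 min preincubation, 25 min reaction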
SUMO HTRF inh = blocks human SUMOylation mediated by UBC9; P63279; HTRF SUMOylation assay, SAE1/SAE2 + UBC9, in vitro; inhibition, % at 35 µM; actives 0.36% (n = 290,000); AID 2006; in the data active = inhibition above about 50%, passing the limit was not always enough
Target sequence (P63279 whole entry, looked up): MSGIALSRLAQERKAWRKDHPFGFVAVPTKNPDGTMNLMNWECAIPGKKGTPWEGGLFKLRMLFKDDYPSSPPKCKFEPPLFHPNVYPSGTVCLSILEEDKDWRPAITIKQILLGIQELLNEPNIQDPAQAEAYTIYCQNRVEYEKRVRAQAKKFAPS
PHOSPHO1 inh = blocks human PHOSPHO1 phosphatase activity | Q8TCT1 | recombinant PHOSPHO1, absorbance phosphatase assay | inhibition, % at 13.3 µM | actives 1.1% (n = 290,000) | AID 1565; in the data active = inhibition above about 60%
Target sequence (Q8TCT1 whole entry, looked up): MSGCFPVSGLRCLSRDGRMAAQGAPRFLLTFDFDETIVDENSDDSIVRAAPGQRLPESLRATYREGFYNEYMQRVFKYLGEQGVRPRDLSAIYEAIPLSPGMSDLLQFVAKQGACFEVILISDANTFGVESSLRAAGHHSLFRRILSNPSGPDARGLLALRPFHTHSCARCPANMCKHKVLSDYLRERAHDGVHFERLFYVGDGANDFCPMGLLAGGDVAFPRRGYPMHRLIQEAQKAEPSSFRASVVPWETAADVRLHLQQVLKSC
HCV core dimer = HCV core protein dimerization inhibition; inhibition, % at 5 µM; TR-FRET GST/Flag-core106 dimerization, 1536-well; actives 0.33% (n = 300,000);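 active = inhibition above the mean of all tested compounds plus 3 SD, set per screening campaign, cut at about 45% in these data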
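System: GST-tagged and Flag-tagged HCV core protein residues 1-106 / Input: core106 proteins, GST 13.5 nM and Flag 17 nM / Buffer or medium: KF-containing HEPES buffer, pH 7.45, DTT, CHAPS, BSA / Probe or stimulus: Eu-anti-GST and XL665-anti-Flag labelled anti-tag antibodies / Schedule: 4 h, 22.5 °C incubation / Technique: TR-FRET 671 and 617 nm emission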
HCV NS3 hel inh = HCV NS3 helicase inhibition; inhibition, % at 10.9 µM; NS3 helicase DNA unwinding, Cy5 molecular beacon fluorescence; actives 0.56% (n = 290,000);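 active = inhibition above the mean of all tested compounds plus 3 SD, set per campaign, cut at about 35% in these data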;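 also: 0% = DMSO wells and 100% = thioflavine S control wells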
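Compound dosing – single dose, 10.9 µM nominal final, DMSO 0.8% final · System – NS3 helicase fragment of HCV · Buffer or medium – MOPS pH 6.5, MgCl2, DTT, Tween20, BSA · Signal – Cy5 beacon fluorescence read at start and 1 h · Also added – annealed dual-labelled DNA beacon duplex, ATP-started · Schedule – 1 h at 25 °C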
VIM-2 inh = inhibitors of Pseudomonas aeruginosa VIM-2 metallo-beta-lactamase. AID 1527. inhibition, % at 5.6 µM. actives 0.89% (n = 290,000). purified VIM-2, nitrocefin hydrolysis, epi-absorbance fluorescence;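 active = inhibition above the mean of all tested compounds plus 3 SD, cutoff set per screening run, cut at about 7.5% in these data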;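 also: red hydrolysis product quenches plate fluorescence so inhibitors raise well fluorescence; 0% = enzyme with DMSO and 100% = DMSO without enzyme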
* marks the source's active call; other numbers are inactive results; · = no result shown. An excerpt weighted towards active compounds, which were near 3.1% of everything screened.

SMILES | IMP-1 inh | SUMO HTRF inh | PHOSPHO1 inh | HCV core dimer | HCV NS3 hel inh | VIM-2 inh
Cc1cc2nnc(SCC(=O)N(C)C3CCS(=O)(=O)C3)n2c2ccccc12 (stereo unspecified) | -3 | 7 | 32 | -2 | 17 | 8
C=CCn1c(NC(=O)c2ccc(C)cc2)c(C#N)sc1=N | -5 | 12 | 96* | -1 | 3 | -1
CCOC(=O)c1sc(NC(=O)C2CCCO2)c(C(=O)OCC)c1C (stereo unspecified) | · | -9 | -21 | · | · | ·
CCn1c(CC(=O)Nc2ccc(C)cc2)nnc1SCC(=O)N1CCOCC1 | -3 | 16 | 63* | -27 | 5 | -4
COc1nccc(NCc2ccccc2)c1C#N | · | · | · | -3 | · | ·
COc1cccc(-c2csc(N3CCN(C(=O)Nc4ccc(Cl)cc4)CC3)n2)c1 | -3 | -22 | 64* | 12 | -7 | -2
CC1Cc2ccccc2N1C(=O)COC(=O)CCc1nc2ccccc2c(=O)[nH]1 (stereo unspecified) | -1 | 0 | 20 | 5 | 2 | 0
CCOc1ccc(NC(=O)c2cc3c(C)nc4ccccc4c3o2)cc1 | -2 | 0 | 10 | -15 | 1 | -3
CC(=O)Nc1ccccc1C(=O)N1CCN(Cc2ccccc2)CC1 | -1 | 7 | -1 | 1 | -9 | 0
c1ccc2c(Nc3ccc4c(c3)OCCO4)c3c(nc2c1)CCC3 | -2 | 23 | 35 | -7 | -18 | 8.2*
CC1CCC(NC(=O)Cn2c(=O)oc3cc(S(=O)(=O)N4CCCC4)ccc32)CC1 (stereo unspecified) | 4.9* | 8 | 25 | 6 | 8 | -4
CSc1ccc2nnc(-c3cccc(F)c3)n2n1 | 0 | 25 | 56 | 3 | 5 | 10.0*
Cn1c(SCC(=O)c2ccc(O)c(O)c2)nnc1-c1ccccc1 | -3 | 13 | 1 | · | 4 | -3
Cc1cc(C)c2nc(-c3ccccn3)cc(C(=O)NCc3ccco3)c2c1 | -3 | 37 | -31 | 69* | 19 | -2
O=C(COc1cc(Cl)c(Cl)cc1Cl)Nc1ccc([N+](=O)[O-])cc1Cl | 0 | 19 | 30 | 8 | 6 | -1
c1coc(C2=Nc3cccc4cccc(c34)N2)c1 | -4 | 94* | 20 | -28 | 2 | -2
CCOC(=O)c1cc(C#N)c(SCC(N)=O)[nH]c1=O | -1 | 10 | 13 | -2 | 3 | -2
CS(=O)(=O)c1ccccc1C(=O)N1CCN(Cc2ccccc2)CC1 | -2 | 0 | 73* | 7 | 5 | -3
Cc1cc(=O)[nH]c2ccccc12 | -2 | 4 | 22 | 6 | 3 | 0
OCC[C@@H]1C[C@@H](O)[C@H](O)[C@@]2(OCCc3ccccc32)O1 | 0 | -4 | 20 | -6 | -2 | 0
Cc1nc2ccccc2c2oc(C(=O)N3CCN(c4ccc([N+](=O)[O-])cc4)CC3)cc12 | 2 | -20 | 34 | -2 | -5 | -1
Cc1cc(NC(=O)C2C3C(=O)N(CC4CCCO4)C(C(=O)NCc4ccccc4)C34C=CC2(C)O4)no1 (stereo unspecified) | 5.0* | -3 | -2 | -3 | 4 | -3
O=C(O)c1ccc(Cl)c(S(=O)(=O)Nc2ccc3cn[nH]c3c2)c1 | -3 | -1 | 20 | 0 | 9 | -4
N#CC1=C(N)SC(N)=C(C#N)C1c1c(Cl)cccc1Cl | -3 | -7 | 82* | 29 | 15 | -3
Cn1c(=O)c(C(=O)COC(=O)c2cc(C3CC3)nc3ccccc23)c(N)n(Cc2ccccc2)c1=O | 0 | -29 | 11 | -4 | -8 | -1
SMILES | IMP-1 inh | SUMO HTRF inh | PHOSPHO1 inh | HCV core dimer | HCV NS3 hel inh | VIM-2 inh
Cc1sc(-n2c(C)cc(/C=C3\SC(=S)NC3=O)c2C)c(C#N)c1C | -3 | 16 | 14 | -34 | 34 | -4
Cn1c(=O)c2c(nc(SCC(=O)O)n2Cc2cc3c(cc2Cl)OCO3)n(C)c1=O | -7 | 23 | 64* | -2 | 2 | -8
CCN(CC(=O)Nc1c(F)cccc1F)C(=O)CCSc1ccc(F)cc1 | · | · | · | 4 | · | ·
COc1cccc(NC(=O)c2cc(-c3ccc(C)o3)nc3ccccc23)c1 | -4 | -2 | 14 | 48* | 28 | -2
Cc1ccc(-c2cc(C(=O)NC3=NCCS3)c3cc(Br)ccc3n2)o1 | -1 | 3 | 21 | 51* | 19 | 2
Cc1c(C(=O)OCC2CCCO2)[nH]c2c1C(=O)CC(c1ccco1)C2 (stereo unspecified) | -3 | 42 | 31 | 86* | 18 | -1
Cc1cn(-c2cc(NC(=O)c3ccc(C)c(NC(=O)c4cccc(-c5cn[nH]c(=O)c5)c4)c3)cc(C(F)(F)F)c2)cn1 | 20* | -13 | -13 | 2 | -41 | 2
CCOC(=O)c1cc(C#N)c(SCC(=O)c2cc(C#N)c(SC)nc2C)[nH]c1=O | -1 | 24 | 98* | 9 | -1 | -1
Cc1nc2ccccc2c2oc(C(=O)N3CCN(C(=O)c4ccco4)CC3)cc12 | -3 | 1 | 18 | 4 | -7 | 8.8*
CCOC(=O)Cc1csc2nc(-c3ccccc3)nn12 | -3 | 0 | 25 | -2 | -13 | -3
CN(C(=O)CSc1nnc(Cc2cccc3ccccc23)n1N)C1CCS(=O)(=O)C1 (stereo unspecified) | 0 | 22 | 88* | -6 | 0 | -2
N#C/C(=C\c1ccc([N+](=O)[O-])o1)C(=O)Nc1ccc(F)cc1 | -2 | 12 | 48 | 35 | 43* | -1
CCN(CC)CCNC(=S)Nc1ccc(F)cc1 | -3 | -12 | -164 | -1 | 1 | -1
c1ccc2oc(-c3[nH]ncc3CN(Cc3ccncc3)CC3CCCO3)cc2c1 (stereo unspecified) | -3 | 4 | 60* | -4 | -19 | -3
CCn1c(C)c(C(C)=O)c(N2CCN(c3cccc(Cl)c3)CC2)nc1=S | -2 | 28 | 76* | 3 | 2 | -4
COc1ccc(NC(=O)C2=CCN(S(=O)(=O)c3ccccc3)CC2)cc1OC | 1 | 10 | -15 | 5 | 9 | 2
COc1ccc(OC)c(S(=O)(=O)Nc2cccc3ccc(O)cc23)c1 | · | · | · | 2 | · | ·
CSc1ccccc1C(=O)C1CCCN(C(=O)CCN2CCCO2)C1 (stereo unspecified) | -1 | 20 | 46 | 0 | 10 | -1
Cc1nn(CC(=O)N2CCN(C)CC2)c(=O)c2c1sc1ccccc12 | -4 | 7 | 15 | -17 | 7 | 11*
O=C(CCCn1c(=S)[nH]c2cc3c(cc2c1=O)OCO3)N1CCN(c2ccc(F)cc2)CC1 | -7 | 9 | 69* | 8 | 5 | -5
Cc1ccc(-c2ccc(/C=N\NC(=O)C3C(=O)NCC3c3ccccc3)o2)cc1Cl (stereo unspecified) | -2 | -20 | 60* | 7 | -8 | -5
O=C(Nc1nc2c(s1)CCCC2)C1CCCN1C(=O)c1cccs1 (stereo unspecified) | -5 | -5 | 95* | -6 | 13 | -1
